According to ChEMBL document CHEMBL1145397, “Structure-activity relationships of a series of analogs of the endozepine octadecaneuropeptide (ODN(11)(-)(18)) on neurosteroid biosynthesis by hypothalamic explants” (2007):
The source made the active and inactive calls. No cut-off for these calls is given here.

What was measured:
Hypothalamus [1] = assay: Effect on neurosteroid biosynthesis assessed as conversion of [3H]pregnenolone to 17-Hydroxypregnenolone in frog hyphalamic explats at 1 uM after 2 hrs relative to control; format: functional, Pelophylax lessonae
Summary of the method: (§1)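 Frog hypothalamic explants, preincubated 15 min in HEPES/bicarbonate Ringer's (glucose, BSA, 95% O2/5% CO2, pH 7.4), then incubated 2 h at 24 °C with 10^-6 M [3H]pregnenolone in 4% propylene glycol, with or without peptide. Reaction stopped with trichloroacetic acid; steroids extracted in dichloromethane and resolved by RP-HPLC radioactivity profiles. Values are % of steroid formed without peptide, mean ± SEM of independent experiments.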

Hypothalamus [2] = assay: Effect on neurosteroid biosynthesis assessed as conversion of [3H]pregnenolone to progesterone in frog hyphalamic explats at 1 uM after 2 hrs relative control; format: functional, Pelophylax lessonae; summary of the method: as §1
Hypothalamus [3] = assay: Effect on neurosteroid biosynthesis assessed as conversion of [3H]pregnenolone to 17-Hydroxypregnenolone in frog hyphalamic explats at 10 uM after 2 hrs relative to control; format: functional, Pelophylax lessonae; summary of the method: as §1
Hypothalamus [4] = assay: Effect on neurosteroid biosynthesis assessed as conversion of [3H]pregnenolone to progesterone in frog hyphalamic explats at 10 uM after 2 hrs relative control; format: functional, Pelophylax lessonae; summary of the method: as §1
Hypothalamus [5] = assay: Effect on neurosteroid biosynthesis in frog hyphalamic explats at 1 uM after 2 hrs in presence of CBR antagonist flumazenil; format: functional, tissue-based; conditions: Pelophylax lessonae; summary of the method: as §1

Compound | Activity (Hypothalamus [1]) [%] | Activity (Hypothalamus [2]) [%] | Activity (Hypothalamus [3]) [%] | Activity (Hypothalamus [4]) [%] | Activity (Hypothalamus [5])
CC(C)C[C@@H]1NC(=O)CNC(=O)[C@@H]2CCCN2C(=O)[C@H](CCCNC(=N)N)NC(=O)[C@H](CCCCN)NC(=O)[C@H](CC(C)C)NC(=O)[C@H](CC(=O)O)NC(=O)[C@H](CC(C)C)NC1=O | 246.9 | 271.9 |  |  | 
CC(C)C[C@@H]1NC(=O)CNC(=O)[C@@H]2CCCN2C(=O)[C@H](CCCNC(=N)N)NC(=O)[C@H](CCCCN)NC(=O)[C@H](CC(C)C)NC(=O)[C@H](CC(=O)O)NC(=O)[C@@H](CC(C)C)NC1=O |  |  | 99.9 | 99.7 | 
CC(C)C[C@@H]1NC(=O)CNC(=O)[C@H]2CCCN2C(=O)[C@H](CCCNC(=N)N)NC(=O)[C@H](CCCCN)NC(=O)[C@H](CC(C)C)NC(=O)[C@H](CC(=O)O)NC(=O)[C@@H](CC(C)C)NC1=O |  |  |  |  | inactive
H-APGLLDLK-OH [APGLLDLK] | 402.7 | 276.5 |  |  | 
H-GLLDL-OH | 98.9 | 116.5 |  |  | 
H-GLLDLK-OH | 366.6 | 266.6 |  |  | 
H-LLDLK-OH | 103.6 | 103.8 |  |  | 
H-PGLLD-OH | 101.3 | 101.4 |  |  | 
H-PGLLDL-OH | 117.5 | 137 |  |  | 
H-PGLLDLK-OH [PGLLDLK] | 400.2 | 282.1 |  |  | 
H-QATVGDVNTDRPGLLDLK-OH [QATVGDVNTDRPGLLDLK] | 465.3 | 382.7 |  |  | 
H-RAGLLDLK-OH | 405 | 265.2 |  |  | 
H-RPALLDLK-OH | 126 | 99 |  |  | 
H-RPGALDLK-OH | 97.1 | 104.7 |  |  | 
H-RPGLADLK-OH | 92.8 | 108.5 |  |  | 
H-RPGLL-OH | 97.1 | 99.6 |  |  | 
H-RPGLLALK-OH | 103.6 | 100.4 |  |  | 
H-RPGLLD-OH | 98.2 | 98.6 |  |  | 
H-RPGLLDAK-OH | 99.5 | 103.2 |  |  | 
H-RPGLLDL-OH | 131.5 | 136.6 |  |  | 
H-RPGLLDLA-OH | 126 | 137 |  |  | 
H-RPGLLDLK-OH | 410.5 | 281.7 |  |  | inactive
